# Measurements as given in ChEMBL document CHEMBL1127495, “A recombinant human stromelysin catalytic domain identifying tryptophan derivatives as human stromelysin inhibitors” (J Med Chem, 1994).
# Molecular target: T1, Stromelysin-1 (Homo sapiens, UniProt P08254)
# Assay: In vitro inhibition of recombinant stromelysin catalytic domain.
# T1 sequence (P08254 whole entry, the tested form may be a part): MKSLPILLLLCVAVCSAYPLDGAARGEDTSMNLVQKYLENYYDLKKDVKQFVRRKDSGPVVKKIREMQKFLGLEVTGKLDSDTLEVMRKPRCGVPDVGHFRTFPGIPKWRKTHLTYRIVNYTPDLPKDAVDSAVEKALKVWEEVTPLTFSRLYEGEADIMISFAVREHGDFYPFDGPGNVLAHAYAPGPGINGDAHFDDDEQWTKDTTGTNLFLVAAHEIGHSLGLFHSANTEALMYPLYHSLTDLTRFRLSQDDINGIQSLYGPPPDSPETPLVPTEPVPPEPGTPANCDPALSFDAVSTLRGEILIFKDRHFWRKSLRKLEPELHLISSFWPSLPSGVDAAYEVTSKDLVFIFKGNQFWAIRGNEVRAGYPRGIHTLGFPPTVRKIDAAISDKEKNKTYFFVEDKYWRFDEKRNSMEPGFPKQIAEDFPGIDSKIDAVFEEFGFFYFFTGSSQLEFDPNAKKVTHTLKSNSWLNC
row,Compound,IC50 [µM]
1,NNC(=O)[C@H](Cc1ccc(O)cc1)NC(=O)OCc1ccccc1,> 500
2,N[C@H](Cc1c[nH]c2ccccc12)C(=O)O [D-TRYPTOPHAN],> 500
3,Cc1cc(C)c(S(=O)(=O)n2cc(C[C@H](NC(=O)OC(C)(C)C)C(=O)O)c3ccccc32)c(C)c1,63
4,O=C(N[C@@H](Cc1c[nH]c2ccccc12)C(=O)O)OCC1c2ccccc2-c2ccccc21,500
5,O=C(/C=C/c1ccco1)N[C@@H](Cc1c[nH]c2ccccc12)C(=O)O,145
6,CC(C)(C)OC(=O)N[C@@H](Cc1cn(C=O)c2ccccc12)C(=O)O,34
7,CC(C)(C)OC(=O)N[C@@H](Cc1c[nH]c2ccccc12)C(=O)ON1C(=O)CCC1=O,102
8,O=C(N[C@@H](Cc1ccccc1)C(=O)O)OCc1ccccc1,40
9,O=C(N[C@@H](Cc1c[nH]c2ccccc12)C(=O)ON1C(=O)CCC1=O)OCc1ccccc1,13
10,CC(C)(C)OC(=O)N[C@H](Cc1ccc(O)cc1)C(=O)O,> 500
11,O=C(N[C@H](Cc1ccccc1)C(=O)O)OCc1ccccc1,> 500
12,N[C@@H](Cc1c[nH]c2ccccc12)C(=O)O [TRYPTOPHAN],> 500
13,O=C(N[C@H](Cc1ccc(O)cc1)C(=O)O)OCc1ccccc1,432
14,CC(C)(C)OC(=O)N[C@@H](Cc1c[nH]c2ccccc12)C(=O)O,10
15,CC(=O)N[C@H](Cc1ccc(O)cc1)C(=O)O,> 500
16,CC(=O)N[C@@H](Cc1ccc(O)cc1)C(=O)O [ACETYL TYROSINE],> 500
17,NC(=O)[C@H](Cc1ccc(O)cc1)NC(=O)OCc1ccccc1,> 500
18,O=C(N[C@@H](Cc1ccc(O)cc1)C(=O)O)OCc1ccccc1,24

# Molecular target: T1, Stromelysin-1
# Assay: (§1) Inhibition of recombinant stromelysin catalytic domain (SCD)
# Procedure, shortened: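 E. coli-expressed human stromelysin catalytic domain (Phe-100 to Pro-273), expressed without propeptide so needing no activation, at 100 nM (10 nM for the hydroxamate peptide). A405 read over 3 min at room temperature.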
row,Compound,IC50 [µM]
1,CC(C)(C)OC(=O)N[C@@H](Cc1ccc(O)cc1)C(=O)O,< 500
2,NC(=O)[C@H](Cc1c[nH]c2ccccc12)NC(=O)OCc1ccccc1,< 500
3,O=C(N[C@H](Cc1c[nH]c2ccccc12)C(=O)O)OCC1c2ccccc2-c2ccccc21,< 500
4,CC(=O)N[C@H](Cc1c[nH]c2ccccc12)C(=O)O,< 500
5,O=C(N[C@@H](Cc1c[nH]c2ccccc12)C(=O)O)c1ccccc1,< 500
6,CC(C)(C)OC(=O)N[C@H](Cc1c[nH]c2ccccc12)C(=O)O,< 500
7,CC(=O)N[C@@H](Cc1c[nH]c2ccccc12)C(=O)O [ACETYLTRYPTOPHAN],< 500

# Molecular target: T1, Stromelysin-1
# Assay: as §1
row,Compound,Ki [µM]
1,Cc1cc(C)c(S(=O)(=O)n2cc(C[C@H](NC(=O)OC(C)(C)C)C(=O)O)c3ccccc32)c(C)c1,52
2,O=C(/C=C/c1ccco1)N[C@@H](Cc1c[nH]c2ccccc12)C(=O)O,120
3,CC(C)(C)OC(=O)N[C@@H](Cc1cn(C=O)c2ccccc12)C(=O)O,28
4,CC(C)(C)OC(=O)N[C@@H](Cc1c[nH]c2ccccc12)C(=O)ON1C(=O)CCC1=O,84
5,O=C(N[C@@H](Cc1ccccc1)C(=O)O)OCc1ccccc1,33
6,O=C(N[C@@H](Cc1c[nH]c2ccccc12)C(=O)ON1C(=O)CCC1=O)OCc1ccccc1,11
7,O=C(N[C@H](Cc1ccc(O)cc1)C(=O)O)OCc1ccccc1,356
8,CC(C)(C)OC(=O)N[C@@H](Cc1c[nH]c2ccccc12)C(=O)O,8
9,O=C(N[C@@H](Cc1ccc(O)cc1)C(=O)O)OCc1ccccc1,20

# Molecular target: T1, Stromelysin-1
# Assay: Inhibition of full length stromelysin isolated from cultured human cells (FLS)
row,Compound,Ki [µM]
1,O=C(N[C@@H](Cc1ccccc1)C(=O)O)OCc1ccccc1,83
2,O=C(N[C@H](Cc1ccc(O)cc1)C(=O)O)OCc1ccccc1,377
3,O=C(N[C@@H](Cc1ccc(O)cc1)C(=O)O)OCc1ccccc1,18

# Molecular target: T1, Stromelysin-1
# Assay: Inhibition of full length stromelysin isolated from cultured human cells (FLS).
row,Compound,IC50 [µM]
1,O=C(N[C@@H](Cc1ccccc1)C(=O)O)OCc1ccccc1,99
2,O=C(N[C@H](Cc1ccccc1)C(=O)O)OCc1ccccc1,> 500
3,O=C(N[C@H](Cc1ccc(O)cc1)C(=O)O)OCc1ccccc1,450
4,O=C(N[C@@H](Cc1ccc(O)cc1)C(=O)O)OCc1ccccc1,22
